Here are results for 3 compounds from PMC8530978 (Bioorganic chemistry, 2021).

In experiment [1] the test system is acetylation of SMC3 in HeLaM cells. The experiment is described as follows: Western blot of SMC3 acetylation in HeLaM cells. The class given is cell-based. The settings on record: overnight treatment. The method in brief: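 Acetylated SMC3 detected by immunoblot with an anti-acetyl-SMC3 antibody, HRP-conjugated secondary antibody and enhanced chemiluminescence, imaged on film.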
Background: In western blotting, separated proteins are transferred to a membrane and probed.

Experiment [2] concerns mitotic spindle of HeLaM cells. The class given is cell-based. As to conditions: compound 10 μM + MG132 + ZM447439 (DMSO+MG132+ZM447439 3%).
For experiment [3], the system named is HeLaM cells. Put plainly: Phase contrast time lapse microscopy, mitotic duration. The experiment is classed as cell-based. The settings on record: asynchronous HeLaM cells, images every 12 min.
The next experiment concerns the target HDAC1 (Homo sapiens, UniProt Q13547). Put plainly: HDAC-Glo inhibitor testing with recombinant HDAC1. The class given is biochemical.
The next experiment deals with HDAC2 (Homo sapiens, UniProt Q92769). The experiment is described as follows: HDAC-Glo inhibitor testing with recombinant HDAC2. The experiment is classed as biochemical.
HDAC2, sequence (Q92769 whole entry): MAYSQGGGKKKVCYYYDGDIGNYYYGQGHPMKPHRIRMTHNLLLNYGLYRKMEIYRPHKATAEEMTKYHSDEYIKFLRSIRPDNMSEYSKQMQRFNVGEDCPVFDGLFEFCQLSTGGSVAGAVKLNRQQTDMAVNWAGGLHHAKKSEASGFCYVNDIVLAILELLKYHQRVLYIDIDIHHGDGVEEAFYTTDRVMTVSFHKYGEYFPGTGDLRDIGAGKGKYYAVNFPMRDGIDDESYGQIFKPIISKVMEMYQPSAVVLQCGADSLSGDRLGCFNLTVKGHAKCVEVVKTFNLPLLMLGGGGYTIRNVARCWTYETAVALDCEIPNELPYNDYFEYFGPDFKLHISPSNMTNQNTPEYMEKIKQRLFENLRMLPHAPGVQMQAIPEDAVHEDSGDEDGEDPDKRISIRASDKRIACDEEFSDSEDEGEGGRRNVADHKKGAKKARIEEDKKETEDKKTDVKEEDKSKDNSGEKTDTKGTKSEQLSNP
For experiment [4], the system named is NCI sixty human tumor cell line panel. Put plainly: NCI sixty human tumor cell line panel, single dose 10 μM. The experiment is classed as cell-based. The settings on record: Homo sapiens, read-out: Mean % growth at 10 μM.
Experiment [5] deals with purified HDAC isoforms (HDAC1, 2, 3, 8 and HDAC6). Put plainly: Single concentration. The class given is biochemical. As to conditions: 100 μM, HDAC1, 2, 3, 8 and 6. The method in brief: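 Recombinant HDAC1, 2, 3, 6 or 8 (1 μL of enzyme stock at 3, 1, 30, 35 or 70 ng/μL respectively) in HDAC-Glo buffer, incubated 3 h at room temperature with test compound in DMSO. HDAC-Glo reagent then added; luminescence read every 3 min for 30 min. Peak signal corrected against a no-enzyme background and divided by the no-inhibitor signal to give % activity remaining.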

A further experiment deals with T1, HDAC6 (Homo sapiens, UniProt Q9UBN7).
T1 sequence (Q9UBN7 1-1215): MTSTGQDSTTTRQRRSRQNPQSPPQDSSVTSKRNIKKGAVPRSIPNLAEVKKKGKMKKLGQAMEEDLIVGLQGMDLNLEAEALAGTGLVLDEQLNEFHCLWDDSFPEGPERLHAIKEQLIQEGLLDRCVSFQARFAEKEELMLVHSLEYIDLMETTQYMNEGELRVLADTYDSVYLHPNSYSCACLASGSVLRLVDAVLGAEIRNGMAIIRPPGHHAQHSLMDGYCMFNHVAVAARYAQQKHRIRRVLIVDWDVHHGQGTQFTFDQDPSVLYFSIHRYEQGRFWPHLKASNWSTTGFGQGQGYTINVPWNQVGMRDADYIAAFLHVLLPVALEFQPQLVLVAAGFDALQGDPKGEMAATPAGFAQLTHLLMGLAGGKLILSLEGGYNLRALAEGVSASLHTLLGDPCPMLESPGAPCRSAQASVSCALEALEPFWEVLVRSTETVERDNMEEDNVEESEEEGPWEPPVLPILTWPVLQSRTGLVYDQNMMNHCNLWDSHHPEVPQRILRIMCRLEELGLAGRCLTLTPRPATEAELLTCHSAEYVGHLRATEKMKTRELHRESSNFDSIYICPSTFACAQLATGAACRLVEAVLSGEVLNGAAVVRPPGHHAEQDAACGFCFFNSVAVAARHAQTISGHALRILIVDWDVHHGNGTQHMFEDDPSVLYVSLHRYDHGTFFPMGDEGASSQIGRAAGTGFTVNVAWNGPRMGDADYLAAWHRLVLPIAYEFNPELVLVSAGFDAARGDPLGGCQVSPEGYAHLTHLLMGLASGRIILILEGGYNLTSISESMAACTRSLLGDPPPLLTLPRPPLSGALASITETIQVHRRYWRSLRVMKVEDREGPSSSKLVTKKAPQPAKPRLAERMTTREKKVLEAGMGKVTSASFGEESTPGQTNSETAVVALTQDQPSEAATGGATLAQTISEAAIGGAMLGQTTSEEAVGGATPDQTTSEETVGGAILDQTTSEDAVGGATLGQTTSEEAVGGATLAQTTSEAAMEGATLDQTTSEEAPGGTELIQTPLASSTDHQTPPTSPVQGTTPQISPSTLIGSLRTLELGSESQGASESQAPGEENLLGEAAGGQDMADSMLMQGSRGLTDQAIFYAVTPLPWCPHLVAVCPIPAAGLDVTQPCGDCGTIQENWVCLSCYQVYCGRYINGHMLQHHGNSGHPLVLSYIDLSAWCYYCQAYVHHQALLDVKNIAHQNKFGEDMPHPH
Put plainly: HDAC-Glo inhibitor testing with recombinant HDAC6. The class given is biochemical.

For experiment [6], the system named is HeLaM cells. Put plainly: Flow cytometry cell cycle analysis. The experiment is classed as cell-based. As to conditions: for cells in G2/M: 48 hours, subG1 excluded (DMSO 10%); for subG1 population: 72 hr post treatment (DMSO 14%). In outline:
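5 × 10^5 HeLaM cells plated, treated next day with test compound or DMSO for 24, 48 or 72 h. All cells (floating and attached) collected and fixed in 70% ethanol (final). […] 10 μg/ml, 30 min, 37 °C, then propidium iodide in PBS + 2% FBS. SubG1 gated; subG1 excluded before modeling live-cell cycle distribution.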
In general terms: In flow cytometry, cells or beads pass a laser one at a time.

Another experiment deals with HCT 116 cells. The experiment is described as follows: MTS reduction assay, antiproliferative activity on HCT 116. The settings on record: Homo sapiens, HCT-116, 96 h. The experiment is classed as cell-based. The method in brief: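 HCT116 cells grown in McCoy's 5A with 10% FBS (37 °C, 5% CO2), seeded at 3 × 10^3/well in triplicate and left to adhere overnight. Exposed to test compound at 0.01–100 μM, or DMSO, for 96 h. MTS reagent added for 2 h at 37 °C; absorbance read at 490 nm. Curves of log(concentration) vs response fitted with a variable Hill slope.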
(In general: Tetrazolium assays rely on reduction of a dye to a coloured formazan, in cell work by metabolically active cells.)

Experiment [7] has as its system HDAC8-null and control HCT116 cells. Put plainly: Cytotoxicity in HDAC8-null versus control HCT116 cells. The experiment is classed as cell-based, human. The settings on record: 10 μM.
For experiment [8], the target named is tubulin heterodimers, purified from porcine brain (Sus scrofa, UniProt P02554). Put plainly: Turbidity-based tubulin polymerization assay. The experiment is classed as biochemical. The settings on record: for Vmax of tubulin polymerization: 37 °C, exponential phase (DMSO 10 mOD/min).
tubulin heterodimers, purified from porcine brain, sequence (P02554 whole entry): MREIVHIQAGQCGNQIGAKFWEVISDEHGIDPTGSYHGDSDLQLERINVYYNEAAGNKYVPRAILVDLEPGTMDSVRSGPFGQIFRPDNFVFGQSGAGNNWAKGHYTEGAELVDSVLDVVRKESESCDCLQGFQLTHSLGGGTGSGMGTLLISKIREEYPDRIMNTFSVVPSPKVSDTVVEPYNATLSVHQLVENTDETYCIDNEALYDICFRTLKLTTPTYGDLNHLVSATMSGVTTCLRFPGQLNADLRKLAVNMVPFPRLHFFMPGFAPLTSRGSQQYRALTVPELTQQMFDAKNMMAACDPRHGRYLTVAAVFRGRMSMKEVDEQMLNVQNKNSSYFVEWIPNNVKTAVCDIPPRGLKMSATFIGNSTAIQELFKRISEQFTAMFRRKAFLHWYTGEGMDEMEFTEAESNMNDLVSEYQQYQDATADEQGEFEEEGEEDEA
tubulin heterodimers, purified from porcine brain, sequence (P02550 whole entry partner): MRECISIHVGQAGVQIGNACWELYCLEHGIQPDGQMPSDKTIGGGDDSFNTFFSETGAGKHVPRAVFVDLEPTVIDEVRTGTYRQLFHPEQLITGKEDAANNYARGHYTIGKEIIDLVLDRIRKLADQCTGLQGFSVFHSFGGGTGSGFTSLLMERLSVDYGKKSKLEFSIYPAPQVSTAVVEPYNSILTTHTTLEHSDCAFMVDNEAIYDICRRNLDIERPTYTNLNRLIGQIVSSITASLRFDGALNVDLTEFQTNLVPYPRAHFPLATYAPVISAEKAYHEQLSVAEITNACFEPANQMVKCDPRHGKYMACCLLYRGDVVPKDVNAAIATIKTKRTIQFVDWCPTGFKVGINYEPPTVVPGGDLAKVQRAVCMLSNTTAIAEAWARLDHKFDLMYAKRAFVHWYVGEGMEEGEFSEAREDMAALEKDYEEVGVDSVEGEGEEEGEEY
Experiment [9] has as its system histone H3 acetylation and tubulin acetylation in HCT116 cells. The experiment is described as follows: Western blot of histone H3 and tubulin acetylation in HCT116 cells. As to conditions: HCT116, 24 h, IPEs up to highest concentration 25 μM. The class given is cell-based, human. The method in brief:
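HCT116 cells (2 × 10^6 per T-25 flask) adhered overnight, then given test compound at 1, 10 or 25 μM, or DMSO, for 24 h. Lysed in RIPA; protein measured by BCA. Acetyl-histone H3 and acetyl-tubulin immunoblotted, detected with fluorescent secondary antibodies on an Odyssey scanner.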

The test system of experiment [10] is HeLaM cells expressing mcherry-α-tubulin. Put plainly: Spindle reassembly after recovery from cold shock. The experiment is classed as cell-based. The settings on record: 8 minutes post-rewarming, versus control. The method in brief:
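HeLaM clone stably expressing mCherry-α-tubulin, treated with test compound or DMSO for 30 min at 37 °C, chilled 30 min at 4 °C, then rewarmed at 37 °C. Fixed at 0, 4, 8 and 20 min after rewarming; wide-field fluorescence imaging. Four repeats, 10–30 cells per condition per experiment. Blinded 8-min images scored, and spindle outlines traced to quantify morphology.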

Experiment [11] deals with HeLaM cells. Put plainly: Chromosome drops to determine mitotic index. The experiment is classed as cell-based. The settings on record: 10 μM, after release from thymidine block. The method in brief:
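HeLaM cells held in S phase with a single 2 mM thymidine block overnight, washed in PBS and released into test compound for about 9 h, then given ZM447439 for 90 min. Attached and floating cells were pooled, trypsinized, swollen in 0.075 M KCl (10 min, 37 °C), fixed in methanol:acetic acid 3:1 and dropped onto slides. DAPI stain. Mitotic index scored blinded over at least three experiments.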

A value given as a limit tells only on which side of the number the result lay.

HDAC1, sequence (Q13547 whole entry): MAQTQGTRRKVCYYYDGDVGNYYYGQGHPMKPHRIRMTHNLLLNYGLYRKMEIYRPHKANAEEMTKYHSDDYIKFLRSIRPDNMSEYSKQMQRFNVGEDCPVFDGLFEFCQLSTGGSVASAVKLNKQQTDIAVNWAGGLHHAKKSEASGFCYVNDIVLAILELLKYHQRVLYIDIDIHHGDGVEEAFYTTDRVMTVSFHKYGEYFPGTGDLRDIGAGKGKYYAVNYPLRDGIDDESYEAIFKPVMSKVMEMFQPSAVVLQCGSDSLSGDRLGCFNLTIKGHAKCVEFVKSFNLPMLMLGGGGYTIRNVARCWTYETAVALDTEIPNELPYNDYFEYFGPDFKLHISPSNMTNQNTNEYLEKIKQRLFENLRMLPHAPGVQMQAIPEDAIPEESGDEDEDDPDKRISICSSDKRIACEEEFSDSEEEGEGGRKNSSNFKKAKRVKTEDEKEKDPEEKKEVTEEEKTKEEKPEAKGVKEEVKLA

As to `COc1ccc(Cn2ccc3ccc(C(=O)NO)cc32)cc1` [PCI34051, reference compound], the SMC3 acetylation result in experiment [1] was “an increase in SMC3 acetylation”. The spindle collapse result in experiment [2] was “did not produce the same aberrant spindle”. Moreover, the “mitotic duration / mitotic arrest” value in the experiment on HeLaM cells [3] stood at 1.5 h.

For the compound `O=C(Cc1ccc(/C=C/C(=O)c2ncc[nH]2)cc1)Nc1ccc(Cl)cc1` [IPE-8, (E)-2-(-4(3-(1H-imidazol-2-yl)-3-oxoprop-1-en-1-yl)phenyl)-N-(4-chlorophenyl)acetamide], in experiment [1], the SMC3 acetylation entry is “no effect on SMC3 acetylation”. In addition, the IC50 on HDAC1, on HDAC2 and at HDAC6 was above 100 µM throughout. Moreover, the activity at 10 µM in [4] was 21.1%. In [5], the “activity remaining, each HDAC isoform” value was 20–80%. Further, the “cells in G2/M” value in the experiment with HeLaM cells [6] worked out at 33%. The compound further had a subG1 population with HeLaM cells [6] of 59%. Besides, in the experiment with HCT 116 cells, the GI50 (as a rule, the concentration giving 50% growth inhibition) was 5.14 µM.

On to `O=C(Cc1ccc(/C=C/C(=O)c2ncc[nH]2)cc1)Nc1ccc(F)cc1` [IPE-7, (E)-2-(4-(3-(1H-Imidazol-2-yl)-3-oxoprop-1-en-1-yl)phenyl)-N-(4-fluorophenyl)acetamide], for which the SMC3 acetylation entry in experiment [1] was “no effect on SMC3 acetylation”. The “cell killing of parental and HDAC8-null cells” value in experiment [7] is “both parental and HDAC8-null cells were killed”. In addition, the “Vmax of tubulin polymerization” value in experiment [8] (10 μM compound) amounted to 5.5 mOD/min; in experiment [8] (50 μM compound) it was 4.5 mOD/min. The “microtubule depolymerization upon cooling” value in experiment [8] (50 μM, cooling to ~15°C) is reported as “Depolymerization was accelerated”. Moreover, the activity at 10 µM in [4] is 27.5%. The “activity remaining, each HDAC isoform” value in experiment [5] is reported as 20–80%. The spindle collapse in experiment [2] amounted to 97%. Also, in experiment [9], the “global histone H3 acetylation and tubulin acetylation” value is recorded as “no increase in global histone acetylation or tubulin acetylation”. For the same compound, in [10], the abnormal spindles result is recorded as “significantly more abnormal spindles”. The “cells in G2/M” value in the experiment with HeLaM cells [6] was determined as 36%. Moreover, the subG1 population with HeLaM cells [6] is reported as 58%. The compound further displayed a GI50 in the experiment on HCT 116 cells of 6.95 µM. Moreover, the “mitotic arrest (mitotic index)” value with HeLaM cells [11] is on record as “arrested cells in mitosis”.
